Experimental data taken from PubChem BioAssay AID624204 (Sanford-Burnham Center for Chemical Genomics, 2012).
Among all 360,000 compounds or so, about 770 (0.21%) were called active.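 Rule for the calls: active = inhibition at least 30% at 10 µM, raw YFP signal under a set limit, fluorescence ratio 0.5 to 1.5; inactive = the rest.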 Shown is part of a subset that was picked to be rich in actives.

What follows are molecules tested against Sentrin-specific protease 1 (Homo sapiens) (UniProt Q9P0U3) (assay: blockers of SENP1 SUMO protease activity – biochemical, FRET, uHTS, primary screen (AID 624204;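 note: 0% = enzyme with DMSO and 100% = no enzyme wells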)). Conditions: recombinant SENP1 catalytic domain, CyPet-SUMO1-YPet FRET cleavage; at 10 µM; hits give high values.
How it was run: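 Compound: 10 µM single point, 0.5% DMSO; Test system: hSENP1 catalytic domain, recombinant; Timing: 50 min reaction at room temperature; Technique: FRET, CFP and YFP emission; Control set: no-enzyme wells low, DMSO-plus-enzyme wells high control.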

Sequence of Sentrin-specific protease 1 (Homo sapiens) (Q9P0U3 419-644 limits assumed): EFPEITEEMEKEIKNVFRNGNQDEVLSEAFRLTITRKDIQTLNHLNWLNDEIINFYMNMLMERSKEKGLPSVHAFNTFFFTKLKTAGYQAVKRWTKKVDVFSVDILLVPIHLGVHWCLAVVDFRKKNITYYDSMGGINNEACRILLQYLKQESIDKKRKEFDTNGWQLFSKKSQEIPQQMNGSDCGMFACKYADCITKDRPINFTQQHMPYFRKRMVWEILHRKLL

Row | SMILES | inhibition
1 | Cc1cccc(N(C(=O)Cc2cccs2)C(C(=O)NCc2ccco2)c2ccncc2)c1 (centres undefined) | -0.142% (inactive)
2 | CC(C)c1cc(C(=O)N/N=C/c2ccoc2)c(O)c(C(C)C)c1 | 1.94% (inactive)
3 | O=[N+]([O-])c1ccc(N=NNc2ccc([N+](=O)[O-])cc2)cc1 | 67.8% (active)
4 | CC1(C(=O)NCc2ccccc2)CSCC(=O)N1CCCn1ccnc1 (centres undefined) | 0.15% (inactive)
5 | O=C(CCNS(=O)(=O)c1cccs1)N1CCN(c2ccc(F)cc2)CC1 | 7.35% (inactive)
6 | C[C@@H]1C[C@@H]2O[C@H]2/C=C\C=C\C(=O)Cc2c(Cl)c(O)cc(O)c2C(=O)O1 | -2.26% (inactive)
7 | Cc1cc(C(=O)N/N=C/c2ccc(N3CCOCC3)cc2)c(C)o1 | 33.5% (active)
8 | Cc1cccc(Nc2nnc(SCC(=O)c3c(N)n(C4CC4)c(=O)[nH]c3=O)s2)c1C | 1.61% (inactive)
9 | COC(=O)C(C)N=Cc1ccccc1 (centres undefined) | 3.52% (inactive)
10 | Cc1ccc2c(c1)N(C(=O)CCC(=O)N1CCc3ccccc3C1)CCO2 | 1.45% (inactive)
11 | CC(C)=CCN1CCN(Cc2cc3ccccc3[nH]2)CC1CCO (centres undefined) | -16.2% (inactive)
12 | NC(=O)C1(Nc2ccc([N+](=O)[O-])cc2)CCCC1 | -1.76% (inactive)
13 | Cn1cc(/C=C/C(=O)N2CCCC(C(=O)c3ccc(C(F)(F)F)cc3)C2)cn1 (centres undefined) | 0.414% (inactive)
14 | CC(=O)N(CC(O)CO)c1c(I)c(C(=O)NCC(O)CO)c(I)c(C(=O)NCC(O)CO)c1I (centres undefined) | -0.483% (inactive)
15 | CCc1ccc2ncc(C(=O)c3ccccc3)c(N3CCOCC3)c2c1 | -0.316% (inactive)
16 | CCc1nc2ccc(C(=O)Nc3cc(-c4ccccc4)ccc3OC)cn2c1N(CC)CC(=O)N(C)C | -1.8% (inactive)
17 | NC1=NN(c2cccc(C(=O)O)c2)C(=O)C1 | 4.58% (inactive)
18 | CNC(=S)N/N=C/c1ccc(N2CCOCC2)s1 | -70.3% (inactive)
19 | O=C(O)c1cc2ccccc2c(=O)s1 | 2.49% (inactive)
20 | O=C(COC(=O)Cn1cnc2ccccc21)Nc1cccc2c1C(=O)c1ccccc1C2=O | 49.1% (active)

Row | SMILES | inhibition
21 | N#CCC(=O)NC1CCC(CC2CCC(NC(=O)CC#N)CC2)CC1 (centres undefined) | -0.386% (inactive)
22 | N#Cc1ccc(C(c2ccc(C#N)cc2)n2cncn2)cc1 | -1.95% (inactive)
23 | CCCCn1nnnc1NCc1cc(OC)c(OC)c(OC)c1 | 1.02% (inactive)
24 | COc1ccc(C(=O)OC(C)C(=O)NC2CCCC2)cc1S(=O)(=O)N1CCOCC1 (centres undefined) | 2.06% (inactive)
25 | CCCS(=O)(=O)N1CCCC(C(=O)NCCN2CCCCC2C)C1 (centres undefined) | -23.8% (inactive)
26 | CN1CCN(/N=C/c2ccc(C#N)cc2)CC1 | 1.45% (inactive)
27 | CCCCn1c(-c2cccc(C)c2)nc2cc3[nH]c(=O)c(C(C)C)nc3cc21 | -46.9% (inactive)
28 | CN(C)c1ccc(Nc2c3c4c(cccc4n(C)c2=O)C(=O)c2ccccc2-3)cc1 | 60.4% (active)
29 | COc1ccc(/C=C(\NC(=O)c2ccc(OCC(C)C)cc2)C(=O)OCc2ccco2)cc1 | -2.88% (inactive)
30 | CC1=CC2=NC(=O)/C(=C/c3coc4ccccc4c3=O)C(=N)N2O1 | -38.6% (inactive)
31 | CC(C)Cn1cnc2c1c(=O)n(CC(O)c1ccccc1)c(=O)n2CC(C)C (centres undefined) | 1.26% (inactive)
32 | CCOC(=O)N1CCC(O)(c2cc(C)c(C)cc2C)CC1 | 0.28% (inactive)
33 | CCOC(=O)C1CCN(Cc2ccc(-c3ccccc3)cc2)CC1 | -0.00995% (inactive)
34 | CC(C)Oc1ccc(C(CC(=O)N2CCOCC2)C(C)C)cc1 (centres undefined) | 1.52% (inactive)
35 | Cc1ccc(S(=O)(=O)n2cccc2CO)cc1 | -0.0494% (inactive)
36 | COc1ccc(Cl)cc1C=CC=NNC(=O)c1ccncc1 | 2.79% (inactive)
37 | Cc1c(CN2CCC(n3nccc3NC(=O)CCc3ccccc3)CC2)cnn1C | 2.13% (inactive)
38 | Clc1cccc(Cc2c(-c3cccc(Cl)c3)nc3ccc(Cl)cn23)c1 | 18.5% (inactive)
39 | COc1ccc2oc(C(=O)OCC(=O)N(CC(C)C)c3c(N)n(Cc4ccccc4)c(=O)[nH]c3=O)c(C)c2c1 | -9.9% (inactive)
40 | COCCNc1nc2nonc2nc1N1CCCC1c1nccs1 (centres undefined) | -72.6% (inactive)

Row | SMILES | inhibition
41 | Cn1nnnc1SCC(=O)Nc1ccccc1C(=O)NC1CC1 | -4.1% (inactive)
42 | CCOC(=O)N(C)c1c(CC)nc2c(OCc3ccccc3C(=O)OC)cccn12 | 0.268% (inactive)
43 | O=C(COc1ccc(/C=N/NS(=O)(=O)c2ccccc2)cc1)NCCc1ccccc1 | 3.48% (inactive)
44 | CNCC[C@H](Oc1ccc(C(F)(F)F)cc1)c1ccccc1 | -0.124% (inactive)
45 | CC(=O)Nc1ccc(Sc2ccccc2C(=O)N2CCCC2)cn1 | 0.55% (inactive)
46 | Cc1cccc(NC(=O)N(Cc2cc3cc(C)cc(C)c3[nH]c2=O)CC2COCCO2)c1 (centres undefined) | 1.21% (inactive)
47 | CCN(CC)S(=O)(=O)c1cc([N+](=O)[O-])ccc1N=Nc1c(O)n(C)c2ccccc12 | 38.9% (active)
48 | CC(=O)N1CCOc2ccc(S(=O)(=O)N3CCN(c4cccc(C(F)(F)F)c4)CC3)cc21 | 2.33% (inactive)
49 | O=C(CC1CCCCC1)NCc1ccc(F)cc1 | 1.88% (inactive)
50 | CCOC(=O)c1cc2c(=O)n3ccccc3nc2n(CC(C)C)c1=NC(=O)c1c(-c2c(F)cccc2Cl)noc1C | -28.9% (inactive)
51 | CCOc1cc(/C=C2\C(=N)N3N=C(C)SC3=NC2=O)ccc1OCCOc1ccccc1 | -3.15% (inactive)
52 | CCCCCn1nnnc1C1c2ccccc2C(=O)N1Cc1ccco1 (centres undefined) | 2.03% (inactive)
53 | O=S(=O)(c1ccc(F)cc1)N1CCN(C(=S)NC2CCCC2)CC1 | 2.06% (inactive)
54 | C=CC1=C(C(=O)O)N2C(=O)[C@@H](NC(=O)/C(=N/OCC(=O)O)c3csc(N)n3)[C@H]2SC1 | 56% (active)
55 | COc1ccccc1C1=CC(=O)C[C@H](c2ccc(F)cc2)C1 | 3.3% (inactive)
56 | O=C(NC(=O)c1ccccc1)Nc1ccccc1O | 31.8% (active)
57 | COc1cccc(/C=N/NC(=O)c2[nH]nc3c2CCc2ccccc2-3)c1O | 48.9% (active)
58 | COc1ccc(C(=O)C[n+]2ccc(N)c(C)c2C)cc1 | 1.97% (inactive)
59 | Cc1nc2nc(C)c(CCC(=O)N3CCN(c4ccccc4)CC3)c(C)n2n1 | 0.72% (inactive)
